pKi: −log10 of the molar value.
Columns and labels:
[1] = biological target: T1, Phenylethanolamine N-methyltransferase (Bos taurus, UniProt P10938); experiment: Inhibition of bovine adrenal Phenylethanolamine N-Methyltransferase
T1 sequence (P10938 whole entry): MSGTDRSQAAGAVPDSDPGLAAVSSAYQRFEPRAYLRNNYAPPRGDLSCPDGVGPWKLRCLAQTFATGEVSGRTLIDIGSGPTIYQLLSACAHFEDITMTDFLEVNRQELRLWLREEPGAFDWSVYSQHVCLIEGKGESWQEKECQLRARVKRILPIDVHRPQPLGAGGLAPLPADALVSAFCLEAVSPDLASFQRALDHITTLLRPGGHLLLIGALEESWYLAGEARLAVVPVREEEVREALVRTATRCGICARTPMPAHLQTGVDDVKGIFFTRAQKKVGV

[2] = biological target: T1, Phenylethanolamine N-methyltransferase; experiment: In vitro inhibitory activity against bovine adrenal phenylethanolamine N-methyl transferase
[3] = Relative affinity for PNMT and alpha2 adrenergic receptors
[4] = biological target: T2, Adrenergic receptor alpha-2 (Rattus norvegicus, UniProt P22086+P19328+P22909); experiment: In vitro binding affinity towards cortical membranes of male Sprague-Dawley rats alpha-2 adrenergic receptor by replacing [3H]clonidine
T2 sequence (P22086 whole entry): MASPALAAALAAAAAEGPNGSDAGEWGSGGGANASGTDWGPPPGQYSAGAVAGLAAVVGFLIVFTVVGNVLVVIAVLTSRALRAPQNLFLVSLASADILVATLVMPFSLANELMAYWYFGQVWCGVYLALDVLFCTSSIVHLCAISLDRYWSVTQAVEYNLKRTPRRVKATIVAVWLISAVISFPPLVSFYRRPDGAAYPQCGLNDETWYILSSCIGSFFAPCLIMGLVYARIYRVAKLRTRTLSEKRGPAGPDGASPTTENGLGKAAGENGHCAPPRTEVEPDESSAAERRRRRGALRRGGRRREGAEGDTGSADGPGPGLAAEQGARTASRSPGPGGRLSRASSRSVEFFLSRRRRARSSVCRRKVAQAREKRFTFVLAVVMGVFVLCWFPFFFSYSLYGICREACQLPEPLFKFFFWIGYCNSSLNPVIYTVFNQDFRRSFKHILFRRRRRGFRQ
T2 sequence (P19328 whole entry): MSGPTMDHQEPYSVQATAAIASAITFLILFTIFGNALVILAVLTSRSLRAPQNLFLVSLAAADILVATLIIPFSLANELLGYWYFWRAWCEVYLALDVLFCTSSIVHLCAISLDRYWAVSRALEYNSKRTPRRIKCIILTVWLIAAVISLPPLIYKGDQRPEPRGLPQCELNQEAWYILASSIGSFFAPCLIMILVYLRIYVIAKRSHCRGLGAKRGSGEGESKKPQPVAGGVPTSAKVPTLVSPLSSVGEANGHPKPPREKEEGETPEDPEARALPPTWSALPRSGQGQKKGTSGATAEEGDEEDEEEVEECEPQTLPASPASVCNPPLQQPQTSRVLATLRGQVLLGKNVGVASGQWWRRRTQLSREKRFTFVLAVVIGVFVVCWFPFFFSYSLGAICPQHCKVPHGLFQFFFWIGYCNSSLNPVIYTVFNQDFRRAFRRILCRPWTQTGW
T2 sequence (P22909 whole entry): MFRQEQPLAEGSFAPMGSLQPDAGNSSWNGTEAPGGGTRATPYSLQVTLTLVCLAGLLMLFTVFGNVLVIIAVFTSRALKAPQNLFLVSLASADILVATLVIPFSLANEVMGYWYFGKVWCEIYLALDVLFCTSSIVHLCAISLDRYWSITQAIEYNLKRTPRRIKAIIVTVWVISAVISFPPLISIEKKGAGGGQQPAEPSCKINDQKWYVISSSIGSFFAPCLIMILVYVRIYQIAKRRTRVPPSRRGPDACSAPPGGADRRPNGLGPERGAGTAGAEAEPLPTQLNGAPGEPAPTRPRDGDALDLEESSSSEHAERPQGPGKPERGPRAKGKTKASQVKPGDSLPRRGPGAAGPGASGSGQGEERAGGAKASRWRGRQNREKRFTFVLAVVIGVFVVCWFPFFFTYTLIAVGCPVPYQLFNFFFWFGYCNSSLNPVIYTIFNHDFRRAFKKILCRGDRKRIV
Procedure, shortened: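 Rat cortex (male Sprague-Dawley) homogenised in ice-cold 50 mM Tris/HCl pH 7.7, washed by three 50000g spins. Tissue incubated with 4.0 nM [3H]clonidine (final) and drug at five concentrations over a 16-fold range, 25 °C for 30 min. Bound ligand collected by vacuum filtration on GF/B filters and counted. Nonspecific binding set with 2 μM phentolamine. Quadruplicate. IC50 from log-probit analysis; Ki = IC50/(1+[clonidine]/KD).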

[5] = biological target: T2, Adrenergic receptor alpha-2; experiment: Displacement of [3H]clonidine from Alpha-2 adrenergic receptor of rat cortical membranes; type: cell membranes, Membrane
Procedure, shortened: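 Male Sprague-Dawley rat cortex homogenized in ice-cold 50 mM Tris/HCl (pH 7.7 at 25 °C), washed by three 50000g spins, resuspended at 200 volumes. [3H]clonidine 4.0 nM final; 25 °C, 30 min; terminated by vacuum filtration on GF/B filters and scintillation counting. Nonspecific binding with 2 μM phentolamine.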

[6] = biological target: Adrenergic receptor alpha-2 (Rattus norvegicus) (UniProt P22086+P19328+P22909); experiment: Stereo selectivity ratio for alpha-2(-)/(+) activities
[7] = biological target: T3, Phenylethanolamine N-methyltransferase (Bos taurus) (UniProt P10938); experiment: Stereo selectivity ratio for PNMT(-)/(+ ) activities
T3 sequence (whole entry): T1 sequence (P10938 whole entry)

[8] = biological target: T1, Phenylethanolamine N-methyltransferase; experiment: In vitro inhibitory activity against bovine adrenal Phenylethanolamine N-Methyltransferase (for +- stereoisomer)

Row | SMILES | pKi [1] | Selectivity [3] | other results
1 | O=[N+]([O-])c1ccc2c(c1)CN[C@H](CO)C2 | 6.05 |  | 
2 | O=C(O)C1Cc2ccccc2CN1 (centres undefined) |  |  | pKi [2]: < 2.70
3 | OC[C@@H]1Cc2ccccc2CN1 | 4.82 | 1.1 | 
4 | CCC1Cc2ccccc2CN1 (centres undefined) |  |  | Ki [4]: 0.66 µM
5 | NC(=O)C1Cc2ccccc2CN1 (centres undefined) |  |  | Ki [5]: 250 µM
6 | C[C@@H]1Cc2ccc([N+](=O)[O-])cc2CN1 | 5.89 | 41 | Ratio [6]: 2.8; Ratio [7]: 5.2
7 | COC(=O)C1Cc2ccccc2CN1 (centres undefined) |  |  | Ki [5]: 11 µM
8 | COCC1Cc2ccccc2CN1 (centres undefined) | 5.04 | 0.3 | 
9 | CS(=O)(=O)c1ccc2c(c1)CNC(CO)C2 (centres undefined) | 6.19 | 1000 | 
10 | O=[N+]([O-])c1ccc2c(c1)CN[C@@H](CO)C2 | 6.62 |  | 
11 | O=[N+]([O-])c1ccc2c(c1)CNC(CO)C2 (centres undefined) | 6.54 |  | 
12 | NS(=O)(=O)c1ccc2c(c1)CNC(CO)C2 (centres undefined) | 6.47 | 4100 | 
13 | OCC1Cc2ccccc2CN1 (centres undefined) |  | 6 | pKi [8]: 5.96
14 | CC1Cc2ccc([N+](=O)[O-])cc2CN1 (centres undefined) | 6.31 | 63 | Ki [5]: 31 µM
15 | OC[C@H]1Cc2ccccc2CN1 | 6.25 | 7.9 | Ratio [6]: 3.9; Ratio [7]: 27
16 | C[C@H]1Cc2ccc([N+](=O)[O-])cc2CN1 | 6.60 |  | 
